Data taken from ChEMBL document CHEMBL1128284, “Synthesis and in vitro activity of 17 beta-(N-alkyl/arylformamido)- and 17 beta-[(N-alkyl/aryl)alkyl/arylamido]-4-methyl-4-aza-3-oxo-5 alpha-androstan-3-ones as inhibitors of human 5 alpha-reductases and antagonists of the androgen receptor” (J Med Chem, 1995).

How the values were obtained:
[1] = molecular target: T1, 3-oxo-5-alpha-steroid 4-dehydrogenase 2 (Homo sapiens, UniProt P31213); assay: In vitro inhibition of human steroid 5-alpha-reductase type 2 in SW-13-transfected cells; assay type: cell-based
T1 sequence (P31213 whole entry): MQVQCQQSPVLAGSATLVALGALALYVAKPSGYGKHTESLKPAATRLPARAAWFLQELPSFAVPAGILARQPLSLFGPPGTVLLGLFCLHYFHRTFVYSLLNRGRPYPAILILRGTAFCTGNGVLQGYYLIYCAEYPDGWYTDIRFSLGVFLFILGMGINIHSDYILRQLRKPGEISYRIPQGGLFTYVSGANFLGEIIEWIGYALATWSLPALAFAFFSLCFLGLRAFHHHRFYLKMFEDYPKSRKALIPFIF
Outline: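 Homogenate of SW-13 cells transfected with human type II 5α-reductase cDNA; 5 nM [3H]androstenedione, 500 μM NADPH, 50 mM Tris HCl pH 7.5 with 20% glycerol, 1 mM EDTA; 60 min, 37 °C. Ether extraction with steroid carriers, TLC, radioactivity counted; androstanedione formed as % of control.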

[2] = molecular target: T2, 3-oxo-5-alpha-steroid 4-dehydrogenase 1 (Homo sapiens, UniProt P18405); assay: In vitro inhibition of human steroid 5-alpha-reductase type I in Du-145 cells; assay type: cell-based
T2 sequence (P18405 whole entry): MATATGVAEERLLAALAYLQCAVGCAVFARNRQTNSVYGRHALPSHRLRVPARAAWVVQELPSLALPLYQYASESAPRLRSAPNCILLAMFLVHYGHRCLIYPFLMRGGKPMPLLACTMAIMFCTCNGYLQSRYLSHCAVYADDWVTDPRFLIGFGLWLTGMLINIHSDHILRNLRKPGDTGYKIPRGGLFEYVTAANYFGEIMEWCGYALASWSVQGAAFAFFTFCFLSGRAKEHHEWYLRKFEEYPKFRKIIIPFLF
Outline: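 Intact DU-145 cells (passages 60–90), 100000 cells/well, adhered 24 h; compounds in ethanol diluted in DMEM/2% charcoal-adsorbed FBS with 5 nM [3H]androstenedione, 24 h at 37 °C, 5% CO2. Ether extraction, TLC, radioactivity; androstanedione, androsterone, epiandrosterone formed as % of control.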

Structure (SMILES) | IC50 [1] | IC50 [2]
CN1C(=O)CC[C@@]2(C)C1=CCC1C2CC[C@@]2(C)C1CC[C@@H]2N(C)C=O (stereo partly specified) | > 1000 nM | 1900 nM
CN(C=O)[C@H]1CCC2C3CC[C@H]4NC(=O)C=C[C@]4(C)C3CC[C@@]21C (stereo partly specified) | > 1000 nM | 207 nM
COc1ccc(N(C(=O)c2ccccc2)[C@H]2CCC3C4CC[C@H]5N(C)C(=O)CC[C@]5(C)C4CC[C@@]32C)cc1 (stereo partly specified) | > 1000 nM | 2.11 nM
CCCCN(C=O)[C@H]1CCC2C3CC[C@H]4N(C)C(=O)CC[C@]4(C)C3CC[C@@]21C (stereo partly specified) | > 100 nM | 3.05 nM
CCCCCN(C(=O)c1ccccc1)[C@H]1CCC2C3CC[C@H]4N(C)C(=O)CC[C@]4(C)C3CC[C@@]21C (stereo partly specified) | > 100 nM | 3.22 nM
CC(C)C(=O)N(c1ccc([N+](=O)[O-])cc1)[C@H]1CCC2C3CC[C@H]4N(C)C(=O)CC[C@]4(C)C3CC[C@@]21C (stereo partly specified) | > 1000 nM | 32.8 nM
CCCCCN(C=O)[C@H]1CCC2C3CC[C@H]4N(C)C(=O)CC[C@]4(C)C3CC[C@@]21C (stereo partly specified) | > 100 nM | 0.91 nM
COc1ccc(N(C(=O)C(C)C)[C@H]2CCC3C4CC[C@H]5N(C)C(=O)CC[C@]5(C)C4CC[C@@]32C)cc1 (stereo partly specified) | > 100 nM | 5.44 nM
CN(C=O)[C@H]1CCC2C3CC[C@H]4N(C)C(=O)C=C[C@]4(C)C3CC[C@@]21C (stereo partly specified) | > 1000 nM | 124 nM
CC(C)CN(C=O)[C@H]1CCC2C3CC[C@H]4N(C)C(=O)CC[C@]4(C)C3CC[C@@]21C (stereo partly specified) | > 100 nM | 7.31 nM
CC(C)C(=O)N(c1ccc([N+](=O)[O-])c(C(F)(F)F)c1)[C@H]1CCC2C3CC[C@H]4N(C)C(=O)CC[C@]4(C)C3CC[C@@]21C (stereo partly specified) | > 1000 nM | 59.8 nM
CCCCCCN(C=O)[C@H]1CCC2C3CC[C@H]4N(C)C(=O)CC[C@]4(C)C3CC[C@@]21C (stereo partly specified) | > 100 nM | 7.25 nM
CN1C(=O)CC[C@]2(C)C3CC[C@@]4(C)C(CC[C@@H]4N(C=O)C4CCCCC4)C3CC[C@@H]12 (stereo partly specified) | > 100 nM | 
CCCCCN(C(=O)CCC)[C@H]1CCC2C3CC[C@H]4N(C)C(=O)CC[C@]4(C)C3CC[C@@]21C (stereo partly specified) | > 100 nM | 3.31 nM
CN(C=O)[C@H]1CCC2C3CC[C@H]4NC(=O)CC[C@]4(C)C3CC[C@@]21C (stereo partly specified) | > 1000 nM | 3700 nM

Continued, values first:

IC50 [1] | IC50 [2] | Structure (SMILES)
> 100 nM |  | CCC(CC)N(C=O)[C@H]1CCC2C3CC[C@H]4N(C)C(=O)CC[C@]4(C)C3CC[C@@]21C (stereo partly specified)
> 100 nM | 2.19 nM | CC(C)CCN(C=O)[C@H]1CCC2C3CC[C@H]4N(C)C(=O)CC[C@]4(C)C3CC[C@@]21C (stereo partly specified)
> 100 nM | 1.77 nM | CCCCCN(C(=O)CCCC)[C@H]1CCC2C3CC[C@H]4N(C)C(=O)CC[C@]4(C)C3CC[C@@]21C (stereo partly specified)
> 100 nM | 5.08 nM | CCCN(C=O)[C@H]1CCC2C3CC[C@H]4N(C)C(=O)CC[C@]4(C)C3CC[C@@]21C (stereo partly specified)
> 100 nM |  | CN1C(=O)CC[C@]2(C)C3CC[C@@]4(C)C(CC[C@@H]4N(C=O)C4CC4)C3CC[C@@H]12 (stereo partly specified)
3.75 nM | 2.93 nM | CN1C(=O)CC[C@]2(C)C3CC[C@@]4(C)C(CC[C@@H]4N(C(=O)c4ccccc4)c4ccccc4)C3CC[C@@H]12 (stereo partly specified)
> 100 nM | 9.53 nM | CC(C)N(C=O)[C@H]1CCC2C3CC[C@H]4N(C)C(=O)CC[C@]4(C)C3CC[C@@]21C (stereo partly specified)
1000 nM | 2.42 nM | CCCCCN(C(=O)CCCCBr)[C@H]1CCC2C3CC[C@H]4N(C)C(=O)CC[C@]4(C)C3CC[C@@]21C (stereo partly specified)
582 nM | 10.5 nM | CC(C)C(=O)N(c1ccccc1)[C@H]1CCC2C3CC[C@H]4N(C)C(=O)CC[C@]4(C)C3CC[C@@]21C (stereo partly specified)
> 100 nM | 2.35 nM | CN1C(=O)CC[C@]2(C)C3CC[C@@]4(C)C(CC[C@@H]4N(C=O)CCC(C)(C)C)C3CC[C@@H]12 (stereo partly specified)
> 100 nM | 5.63 nM | CN1C(=O)CC[C@]2(C)C3CC[C@@]4(C)C(CC[C@@H]4N(C=O)Cc4ccccc4)C3CC[C@@H]12 (stereo partly specified)
4.53 nM | 26.3 nM | CC(C)(C)NC(=O)[C@H]1CC[C@H]2[C@@H]3CC[C@H]4NC(=O)C=C[C@]4(C)[C@H]3CC[C@]12C [FINASTERIDE]
> 100 nM | 4.56 nM | CCCCCN(C(=O)CC)[C@H]1CCC2C3CC[C@H]4N(C)C(=O)CC[C@]4(C)C3CC[C@@]21C (stereo partly specified)
> 100 nM |  | CCCCN(C(C)=O)[C@H]1CCC2C3CC[C@H]4N(C)C(=O)CC[C@]4(C)C3CC[C@@]21C (stereo partly specified)
1000 nM |  | CN(C=O)[C@H]1CCC2C3CC[C@H]4N(C)C(=O)CC[C@]4(C)C3CC[C@@]21C (stereo partly specified)
14 nM | 9.57 nM | CCCCCCCN(C=O)[C@H]1CCC2C3CC[C@H]4N(C)C(=O)CC[C@]4(C)C3CC[C@@]21C (stereo partly specified)
18.4 nM | 16.9 nM | CCCCCCCCN(C=O)[C@H]1CCC2C3CC[C@H]4N(C)C(=O)CC[C@]4(C)C3CC[C@@]21C (stereo partly specified)
7.48 nM | 4.14 nM | CCN(CC)C(=O)[C@H]1CC[C@H]2[C@@H]3CC[C@H]4N(C)C(=O)CC[C@]4(C)[C@H]3CC[C@]12C
